Measurements published in ChEMBL document CHEMBL1124386, “Selective thyromimetics. Cardiac-sparing thyroid hormone analogues containing 3'-arylmethyl substituents” (J Med Chem, 1989).
In brackets after ≈: the same amount, converted by molar mass. Activity calls are given as the source filed them. No cut-off for these calls is given here.

Columns and labels:
[1] = system: Rattus norvegicus; assay: Percent increase in oxygen consumption after seven daily doses of test compound given intramuscularly, with the concentration of compound at 0.1 mg/kg; assay type: functional; conditions: route intramuscular
In short: (§1)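 Euthyroid rats given seven daily doses, intramuscular or oral, by line; whole-body oxygen consumption measured as percent increase in metabolic rate.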

[2] = system: Rattus norvegicus; assay: Potency for induction of GPDH (mitochondrial cytochrome C3-phosphoglycerate oxidoreductase) was measured 48 hours after single intramuscular injection relative to T3 in heart; assay type: functional
[3] = Binding affinity to the thyroid hormone receptor was determined in vitro in isolated nuclei of rat liver relative to 3,5,3' triiodothyronine; assay type: tissue-based
[4] = system: Rattus norvegicus; assay: Potency for induction of GPDH (mitochondrial cytochrome C3-phosphoglycerate oxidoreductase) was measured 48 hours after single intramuscular injection relative to T3 in liver; assay type: functional
[5] = system: Rattus norvegicus; assay: Percent increase in oxygen consumption after seven daily doses of test compound given perorally, with concentration of compound at 0.1 mg/kg; assay type: functional; conditions: route oral; in short: as §1
[6] = system: Rattus norvegicus; assay: Percent increase in oxygen consumption after seven daily doses of test compound given perorally, with concentration of compound; I=inactive after 2 daily doses of 5o mg/kg; assay type: functional, organism-based; in short: as §1
[7] = system: Rattus norvegicus; assay: Percent increase in oxygen consumption after seven daily doses of test compound given intramuscularly, with concentration of compound at 20 mg/kg; assay type: functional; conditions: route intramuscular; in short: as §1
[8] = system: Rattus norvegicus; assay: Potency for induction of GPDH (mitochondrial cytochrome C3-phosphoglycerate oxidoreductase) was measured 48 hr after single im injection relative to T3 in heart; I=inactive after 2 daily doses of 50 mg/kg; assay type: functional, organism-based; design: dose 50 mg/kg
[9] = system: Rattus norvegicus; assay: Potency for induction of GPDH (mitochondrial cytochrome C3-phosphoglycerate oxidoreductase) was measured relative to T3 in heart; I=inactive after 2 daily doses of 50 mg/kg; assay type: functional, organism-based; design: dose 50 mg/kg
[10] = biological target: T1, Thyroid hormone receptor beta (Rattus norvegicus) (UniProt P18113); assay: Binding affinity to the receptor was determined in isolated nuclei of liver in vitro relative to 3,5,3' triiodothyronine receptor
T1 sequence (whole entry): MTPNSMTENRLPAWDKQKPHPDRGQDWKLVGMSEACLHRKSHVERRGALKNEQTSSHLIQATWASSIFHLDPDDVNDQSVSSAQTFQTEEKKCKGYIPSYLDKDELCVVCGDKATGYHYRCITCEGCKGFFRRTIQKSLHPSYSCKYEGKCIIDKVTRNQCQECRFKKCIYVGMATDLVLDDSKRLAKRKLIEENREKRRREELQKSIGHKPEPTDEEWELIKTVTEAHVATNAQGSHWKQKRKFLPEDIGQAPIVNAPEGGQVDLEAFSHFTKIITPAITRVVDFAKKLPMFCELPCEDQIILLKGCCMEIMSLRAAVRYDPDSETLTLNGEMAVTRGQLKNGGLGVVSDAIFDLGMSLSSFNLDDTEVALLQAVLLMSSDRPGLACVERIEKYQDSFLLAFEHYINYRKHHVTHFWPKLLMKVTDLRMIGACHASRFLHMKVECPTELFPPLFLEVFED

[11] = biological target: T1, Thyroid hormone receptor beta (Rattus norvegicus); assay: In vivo binding affinity to the receptor was determined in nuclei of heart 1 h after intravenous administration relative to 3,5,3' triiodothyronine receptor
[12] = system: Rattus norvegicus; assay: Percent increase in oxygen consumption after seven daily oral doses of 5 mg/kg in euthyroid rats
[13] = biological target: T1, Thyroid hormone receptor beta (Rattus norvegicus); assay: Binding affinity to the receptor was determined in nuclei of liver In vivo 1 hour after intravenous administration relative to 3,5,3' triiodothyronine receptor; assay type: organism-based
[14] = biological target: T1, Thyroid hormone receptor beta (Rattus norvegicus); assay: Selectivity, ratio of relative ID50 in liver and heart
In short: (§2)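 Liver/heart selectivity in rats, calculated as (relative ID50)liver divided by (relative ID50)heart, from in vivo nuclear binding 1 h after intravenous dosing.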

[15] = biological target: T1, Thyroid hormone receptor beta (Rattus norvegicus); assay: Binding affinity to the receptor was determined in isolated nuclei of heart in vitro relative to 3,5,3' triiodothyronine receptor
[16] = system: Rattus norvegicus; assay: Potency for induction of GPDH (mitochondrial cytochrome C3-phosphoglycerate oxidoreductase) was measured 48 hours after single intramuscular injection relative to T3 in liver; LM is low maximal response after 2 daily doses of 50 mg/kg; assay type: functional
[17] = biological target: T1, Thyroid hormone receptor beta (Rattus norvegicus); assay: Binding affinity to the receptor was determined in nuclei of heart in vivo 1 hour after intravenous administration relative to 3,5,3' triiodothyronine receptor
[18] = biological target: T1, Thyroid hormone receptor beta (Rattus norvegicus); assay: Binding affinity to the receptor was determined in isolated nuclei of heart(In vitro) relative to T3
[19] = system: Rattus norvegicus; assay: Percent increase in oxygen consumption after seven daily doses in mg/kg increase of test compound given perorally; I=inactive after 2 daily doses of 50 mg/kg; assay type: functional, organism-based; design: dose 50 mg/kg; in short: as §1
[20] = system: Rattus norvegicus; assay: Percent increase in oxygen consumption in dose-mg/Kgfter seven daily doses of test compound given intramuscularly, at a conc of 3.3 mg/kg; assay type: functional; conditions: route intramuscular; in short: as §1
[21] = Aqueous solubility at 37 degree Celsius at pH 7.38; assay type: physicochemical
In short: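 Solubility in aqueous medium at 37 °C, pH 7.38; given in units of ×10^5 mol/L.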

[22] = Selectivity, ratio between relative ID50 in liver and heart; in short: as §2
[23] = biological target: T1, Thyroid hormone receptor beta (Rattus norvegicus); assay: Binding affinity to the receptor was determined in nuclei of liver In vivo 1 hour after intravenous administration relative to T3; assay type: organism-based
[24] = Partition coefficient at 25 degree Celsius in octanol/aqueous buffer at pH 6.02; assay type: physicochemical
[25] = system: Rattus norvegicus; assay: Percent increase in oxygen consumption after seven daily doses of test compound given perorally; I is inactive after 2 daily doses of 50 mg/kg; assay type: functional, organism-based; design: dose 50 mg/kg; in short: as §1
[26] = system: Thyroid hormone receptor (Rattus norvegicus); assay: Binding affinity to thyroid hormone receptor, relative to 3,5,3' triiodothyronine receptor, in isolated nuclei of heart
[27] = system: Rattus norvegicus; assay: Percent increase in oxygen consumption after seven daily doses of test compound given perorally, with concentration of compound at 5.3 mg/kg; assay type: functional; conditions: route oral; in short: as §1
[28] = system: Rattus norvegicus; assay: Potency for induction of GPDH (mitochondrial cytochrome C 3-phosphoglycerate oxidoreductase) was measured 48 hr after single im injection relative to T3 in heart; LM=low maximal response after 2 daily doses of 50 mg/kg; assay type: functional, organism-based; design: dose 50 mg/kg; conditions: filed as partial agonist
[29] = system: Rattus norvegicus; assay: Potency for induction of GPDH (mitochondrial cytochrome C3-phosphoglycerate oxidoreductase) was measured 48 hours after single intramuscular injection relative to […] in liver; assay type: functional
[30] = system: Rattus norvegicus; assay: In vivo binding affinity for 3,5,3'' triiodothyronine receptor of heart nuclei 1 hr after intravenous administration; assay type: organism-based
[31] = system: Rattus norvegicus; assay: Percent increase in oxygen consumption after seven daily doses of test compound given perorally, with concentration of compound at 5 mg/kg; assay type: functional; conditions: route oral; in short: as §1
[32] = system: Rattus norvegicus; assay: In vivo binding affinity for 3,5,3' triiodothyronine receptor of liver nuclei 1 hour after intravenous administration; assay type: organism-based
[33] = system: Rattus norvegicus; assay: Percent increase in oxygen consumption after seven daily doses of test compound given intramuscularly, ata conc of 3.3 mg/kg; assay type: functional; conditions: route intramuscular; in short: as §1
[34] = partition coefficient at 25 degree Celsius in octanol/aqueous buffer at pH 6.02; assay type: physicochemical
[35] = system: Rattus norvegicus; assay: Percent increase in oxygen consumption after seven daily doses of test compound given intramuscularly, with the concentration of compound at 10 mg/kg; assay type: functional; conditions: route intramuscular; in short: as §1
[36] = biological target: T1, Thyroid hormone receptor beta (Rattus norvegicus); assay: (§3) In vitro binding affinity to the receptor was determined in isolated nuclei of heart relative to T3; assay type: functional
[37] = system: Rattus norvegicus; assay: Percent increase in oxygen consumption after seven daily doses of test compound given perorally, with value in braces indicating the concentration of compound at 5 mg/kg; assay type: functional; conditions: route oral; in short: as §1
[38] = biological target: T1, Thyroid hormone receptor beta (Rattus norvegicus); assay: Binding affinity to the receptor was determined in vitro in isolated nuclei of rat liver relative to T3; assay type: tissue-based
[39] = biological target: T1, Thyroid hormone receptor beta (Rattus norvegicus); assay: Binding affinity to the receptor was determined in nuclei of heart in vivo 1 hour after intravenous administration relative to T3; assay type: organism-based
[40] = biological target: T1, Thyroid hormone receptor beta (Rattus norvegicus); assay: as §3
[41] = system: Rattus norvegicus; assay: Percent increase in oxygen consumption after seven daily doses of test compound given perorally, with concentration of compound at 0.04 mg/kg; assay type: functional; conditions: route oral; in short: as §1
[42] = system: Rattus norvegicus; assay: Percent increase in oxygen consumption after seven daily doses of test compound given intramuscularly, at a conc of 3.3 mg/kg; assay type: functional; conditions: route intramuscular; in short: as §1
[43] = system: Rattus norvegicus; assay: Percent increase in oxygen consumption after seven daily doses of test compound given perorally; I=inactive after 2 daily doses of 50 mg/kg; assay type: functional, organism-based; design: dose 50 mg/kg; in short: as §1
[44] = system: Rattus norvegicus; assay: Potency for induction of GPDH (mitochondrial cytochrome C 3-phosphoglycerate oxidoreductase) was measured 48 hr after single im injection relative to T3 in liver; LM=low maximal response after 2 daily doses of 50 mg/kg; assay type: functional, organism-based; design: dose 50 mg/kg; conditions: filed as partial agonist
[45] = system: Rattus norvegicus; assay: Potency for induction of GPDH was measured 48 hr after single intramuscular injection relative to T3 in lheart; LM=low maximal response after 2 daily doses of 50 mg/kg; assay type: functional, organism-based; design: dose 50 mg/kg; conditions: filed as partial agonist

N[C@@H](Cc1cc(Br)c(Oc2ccc(O)c(Cc3ccc(O)nn3)c2)c(Br)c1)C(=O)O
Increase [1]: 20%
Relative ED50 [2]: <0.1
Relative IC50 [3]: 0.9
Relative ED50 [4]: 18
Increase [5]: 20%

O=C(O)Cc1cc(Br)c(Oc2ccc(O)c(Cc3ccc(O)nc3)c2)c(Br)c1
% increase O2 consumption [6]: inactive
Relative IC50 [3]: 3
Relative ED50 [4]: 2
Increase [7]: 21%
Relative ED50 [8]: inactive

O=C(O)CCCc1cc(Br)c(Oc2ccc(O)c(Cc3ccc(O)nc3)c2)c(Br)c1
Relative ED50 [9]: inactive
Relative IC50 [3]: 21.7
Relative ED50 [4]: 0.69
Relative IC50 [10]: 21.7
Relative ID50 [11]: 0.26
Increase [12]: 19%

N[C@@H](Cc1cc(I)c(Oc2ccc(O)c(Cc3ccc(F)cc3)c2)c(I)c1)C(=O)O
Relative ID50 [13]: 98
Relative ED50 [2]: 3.7
Relative IC50 [3]: 60
Ratio [14]: 11.4
Relative IC50 [15]: 43
Relative ED50 [16]: 5.7
Relative ID50 [17]: 8.6

N[C@@H](Cc1cc(I)c(Oc2ccc(O)c(Cc3ccc(O)nc3)c2)c(I)c1)C(=O)O
Relative IC50 [18]: 2.7
Relative IC50 [3]: 2.3
Relative ED50 [4]: 1.7
Increase [19]: inactive
Increase [20]: 19%
solubility [21]: 10 µM (≈ 6.32 µg/mL)
Relative ID50 [17]: 0.2
Ratio [22]: 50
Relative ED50 [8]: inactive
Relative ID50 [23]: 10
logD [24]: 1.01

N[C@H](Cc1cc(I)c(Oc2ccc(O)c(Cc3ccc(O)nc3)c2)c(I)c1)C(=O)O
% increase O2 consumption [25]: inactive
Relative IC50 [3]: 1.1
Relative ED50 [4]: 1
Relative IC50 [26]: 1.9
Relative ED50 [8]: inactive

N[C@@H](Cc1cc(Br)c(Sc2ccc(O)c(Cc3ccc(O)nc3)c2)c(Br)c1)C(=O)O
Increase [27]: 16%
Relative IC50 [3]: 9.8
Relative ED50 [28]: Partial agonist
Relative IC50 [26]: 10.2
Relative ED50 [29]: 14.5

N[C@@H](Cc1cc(Br)c(Oc2ccc(O)c(Cc3ccc(O)nc3)c2)c(Br)c1)C(=O)O
Relative ID50 [30]: 0.3
Increase [31]: 31%
Relative ID50 [32]: 23
Relative IC50 [3]: 2
Relative ED50 [4]: 6.9
Relative IC50 [26]: 1.8
Increase [33]: 32%
solubility [21]: 33 µM (≈ 17.8 µg/mL)
logD [34]: 0.7
Relative ED50 [8]: inactive

Cc1cc(CC(N)C(=O)O)cc(C)c1Oc1ccc(O)c(Cc2ccc(O)nc2)c1 (configuration not stated)
Increase [35]: 28%
Relative IC50 [36]: 0.14
Relative ED50 [4]: 1.1
Relative ED50 [8]: inactive
Increase [37]: 18%
Relative IC50 [38]: 0.083

O=C(O)CCc1cc(Br)c(Oc2ccc(O)c(Cc3ccc(O)nc3)c2)c(Br)c1
Relative ED50 [2]: 0.04
Relative ED50 [4]: 2
Relative ID50 [39]: 4.2
Relative IC50 [40]: 33.2
Relative IC50 [38]: 31.6

N[C@@H](Cc1cc(Cl)c(Oc2ccc(O)c(Cc3ccc(O)nn3)c2)c(Cl)c1)C(=O)O
Relative IC50 [3]: 0.48
Relative ED50 [28]: Partial agonist
Relative IC50 [26]: 0.8
Increase [41]: 15%
Relative ED50 [29]: 25

N[C@@H](Cc1cc(I)c(Sc2ccc(O)c(Cc3ccc(O)nc3)c2)c(I)c1)C(=O)O
Increase [42]: 26%
Relative IC50 [3]: 14.8
Relative ED50 [4]: 16.6
Relative IC50 [26]: 19.4
Relative ED50 [8]: inactive
% increase O2 consumption [43]: inactive

N[C@@H](Cc1cc(I)c(Oc2ccc(O)c(Cc3ccccc3O)c2)c(I)c1)C(=O)O
Relative IC50 [3]: 0.81
Relative ED50 [44]: Partial agonist
Relative ED50 [45]: Partial agonist
Relative ID50 [17]: 0.024
Ratio [22]: 1
Relative ID50 [23]: 0.024
